Source: PubChem BioAssay (several laboratories)
aDG glyco act = activators of alpha-DG glycosylation, primary screen, uHTS, Pro5-aDG cells, AlphaScreen. alpha-DG glycosylation AlphaScreen (IIH6); 0% Pro5, 100% B10-LARGE cell signal. activation, % at 10 µM. 360,000 compounds, 0.22% hits. AID 624168, 2012;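 active = activation of at least 8% versus controls, or a plate z-score of at least 8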;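 note: Pro5 are CHO cells carrying HIG-tagged alpha-DG that lacks glycosylation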
T cell HTS = modulators of CD8 T cell-vesicle binding, primary screen, mouse 2C CD8+ T cells, flow cytometry. 2C CD8+ T cell-vesicle binding; active compounds read low. response (vesicle binding), % at 7 µM. 330,000 compounds, 0.068% hits. AID 2052, 2009;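 active = response, share of CD8 T cells binding vesicles, and their 90th percentile fluorescence all below set limits, cut at about 80% in these data, passing the limit was not always enough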;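 note: values below 100% mean blocked vesicle binding to the CD8+ T cells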
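material = purified 2C TCR transgenic mouse naive CD8+ T cells | controls = Unloaded micro-vesicles (low), QL9 vesicles with 0.7% DMSO (high) | detection = cytometric PE anti-B7-1 and Alexa647 anti-CD8 signals after 1% paraformaldehyde fixation | incubation = binding step 1.5 h, 37 °C, antibody labelling 20 min, ice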
GRK2 inh = compounds blocking aptamer binding on GRK2 – biochemical, human GRK2, bead flow cytometry, HTS, primary screen; Beta-adrenergic receptor kinase 1 (Homo sapiens), P25098; FAM-aptamer displacement from GRK2; inhibition of aptamer binding, % at 10 µM; 330,000 compounds, 0.59% hits; AID 488847, 2010;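 active = inhibition of aptamer binding above 40%, roughly 3 SD of noise, on plates passing a quality check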;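 note: median bead fluorescence of bound FAM aptamer so fluorescent compounds give negative values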
procasp3 activ = activators of human procaspase-3 D3A mutant, primary screen, biochemical, absorbance, PC-3 D3A mutant, single concentration | Caspase-3 (Homo sapiens), P42574 | recombinant procaspase-3 D3A, Ac-DEVD-pNA absorbance 405 nm | activation, % at 8.5 µM | 330,000 compounds, 0.11% hits | AID 463141, 2010;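 active = activation above the mean of all tested compounds plus 3 SD, cut at about 21% in these data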
Target sequence (P42574 whole entry D9A/D28A/D175A): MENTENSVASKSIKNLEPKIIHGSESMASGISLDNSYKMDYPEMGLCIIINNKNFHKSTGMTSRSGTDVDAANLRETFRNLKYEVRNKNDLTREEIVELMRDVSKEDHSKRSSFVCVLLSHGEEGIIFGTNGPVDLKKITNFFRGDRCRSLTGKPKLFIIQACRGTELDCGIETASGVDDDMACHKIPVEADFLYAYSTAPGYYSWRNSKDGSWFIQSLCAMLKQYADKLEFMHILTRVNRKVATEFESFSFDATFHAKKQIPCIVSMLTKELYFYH
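Assay system – Procaspase-3 D3A mutant, all three cleavage aspartates alanine · Controls – DMSO-only low control, 5 µM PC-3 D3A high control · Schedule – 1 h compound preincubation, 2 h substrate hydrolysis at 25 °C · Signal – 405 nm absorbance of p-nitroaniline, reads at 0 and 120 min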
CaV13 FRET inh = Disruptors of the CACNA1D IQ motif to Ca2+-dependent inactivation inhibitor domain association, primary screening, Förster resonance energy transfer in intact living … | HEK cells, CFP/YFP FRET ICDI-IQ, plate reader, 10 min; percent FRET-ratio fall versus neutral wells | inhibition, % at 12.3 µM | 340,000 compounds, 0.098% hits;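 active = mean replicate inhibition of at least 30% and at least 1% of replicates passing that level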
procasp7 counter = procaspase-7 activators, primary screen, counter-screen for procaspase-3 activator project, biochemical, absorbance, HTS, human. activation, % at 8.5 µM. 330,000 compounds, 0.093% hits. recombinant procaspase-7, Ac-DEVD-pNA absorbance 405 nm; D23A/D198A/D206A triple mutant, cannot self-cleave; scale: DMSO 0, 5 µM enzyme 100;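 active = percent activation above the screen-wide mean plus 3 SD, cut at about 25% in these data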
Target sequence (P55210 whole entry D23A/D198A/D206A): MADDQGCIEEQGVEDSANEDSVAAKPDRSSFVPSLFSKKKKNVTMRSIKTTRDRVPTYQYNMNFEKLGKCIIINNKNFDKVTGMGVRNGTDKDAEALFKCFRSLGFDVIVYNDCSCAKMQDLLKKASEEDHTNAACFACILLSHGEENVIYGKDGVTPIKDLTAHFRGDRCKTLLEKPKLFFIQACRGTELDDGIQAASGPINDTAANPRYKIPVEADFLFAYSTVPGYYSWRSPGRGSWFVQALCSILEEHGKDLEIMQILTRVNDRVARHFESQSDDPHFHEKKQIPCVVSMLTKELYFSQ
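buffer or medium = Zinc-free HEPES/NaCl buffer, pH 7.4 | material = Procaspase-7 triple mutant (PC-7 D3A) | input = 2 µM procaspase-7 mutant as dispensed | signal = Epi-absorbance of released pNA at 405 nm, two timepoints | timing = 1 h preincubation, 2 h reaction | replicates = singlicate compound testing | evaluation = % activation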
GRK2 CP1 = GRK2 aptamer-displacing inhibitors, retest, confirmation, biochemical, cherry pick 1, bead flow cytometry. shares compounds with GRK2 inh. bead-bound GRK2, FAM-aptamer displacement. aptamer displacement, % at 10 µM. 2,000 compounds, 4% hits. AID 504451, 2011;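 active = aptamer displacement above 40%, near three times the noise of non-fluorescent compounds, on plates passing quality checks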;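 note: negative values mostly reflect intrinsic compound fluorescence rather than true enhancement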
Aptamer quench = fluorescent aptamer quenching in GRK2 counter-screen dose response | Fluorescent RNA aptamer beads, flow cytometry; active compounds read high | shares compounds with GRK2 inh | 110 tested, under 10 active | fluorescence change (kMESF span), kMESF (no concentration beside the values) | AID 504521;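 active = compounds whose bead fluorescence drops by more than 37 kMESF across the dose range, marking them as dye quenchers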
FAM quench CP1 = quenches fluorescent RNA aptamer, GRK2 hit artifact. Carboxyfluorescein RNA aptamer on beads, flow cytometry quenching; active compounds read low. fluorescence response (% of DMSO), % at 10 µM. AID 504580. 2,000 tested, under 10 active. shares compounds with GRK2 inh;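 active = compounds that quench the bead-bound fluorescent RNA probe, cutting fluorescence to under half of the solvent control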;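 note: counterscreen run without GRK2 so only probe quenching by compound is measured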
GRK2 CP2 = GRK2 aptamer-displacing inhibitors, hit retest, confirmation, biochemical, cherry pick 2, bead flow cytometry. shares compounds with GRK2 inh. bead-bound GRK2, FAM-aptamer displacement. inhibition of aptamer binding, % at 10 µM. 360 tested, under 10 active. AID 504782, 2011;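 active = inhibition of aptamer binding above 40%, about triple the noise seen with nonglowing compounds, on plates passing quality control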;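 note: negative values mostly come from compounds that fluoresce themselves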
FAM quench CP2 = aptamer fluorescence quenching in GRK2 counter-screen; shares compounds with GRK2 inh; carboxyfluorescein RNA aptamer beads, flow cytometry quenching; active compounds read low; fluorescence response vs DMSO, % at 10 µM; 360 tested, under 10 active; AID 588494;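 active = response vs DMSO under 50%, meaning signal dropped by over half, treated as fluorescence quencher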;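 note: labelled aptamer on streptavidin beads without GRK2 as a quench counter-screen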
FAM quench PS1 = quenchers of FAM-labeled RNA aptamer fluorescence, dose response, artefact control for GRK2 aptamer binding project, biochemical, powder set 1, flow cytometry. shares compounds with GRK2 inh. Bead-bound FAM RNA aptamer fluorescence quenching; active compounds read low. fluorescence ratio to DMSO, % at 11.1 µM. 35 tested, under 10 active. AID 588496, 2011;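 active = compounds that dim the fluorescent label, raw bead signal shifting by over 33 units between lowest and highest dose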
Of the large screens only hits and unclear results are named; the others gave an inactive call (follow-up assays come after a bar, where shown). Only some compounds are listed: those with a hit (about 1.1% of all), similar ones and a draw of the others.

CCN(Cc1ccccc1)C(=O)COC(=O)c1c(C)nsc1NC	none
Cc1cccc(C(=O)OCC(=O)N(C)CC(=O)Nc2ccc(Cl)c(C(F)(F)F)c2)c1	none
O=C1OCc2ccc(NC(=O)c3sccc3Cl)cc21	GRK2 inh 73 | GRK2 CP1 inactive | FAM quench CP1 inactive
COc1cccc(CN2CCSCC2)c1OC	none
O=C(O)c1ccccc1-c1ncc(-c2ccccc2)o1	none
CCCCCCC12C(=Cc3cc4c(cc31)OCCO4)c1cc(OC)c(OC)cc1C(CC(=O)O)N2C(=O)OC (stereo not drawn)	none (no result: aDG glyco act, T cell HTS, GRK2 inh, procasp3 activ, procasp7 counter)
NC(=O)c1c(NC(=O)c2c(F)cccc2F)sc2c1CCN(Cc1ccccc1)C2	none
N#C[C@H](N)[C@H]1O[C@@H](n2ccc(=O)[nH]c2=O)[C@H](O)[C@@H]1O	none (no result: aDG glyco act, T cell HTS, GRK2 inh, procasp3 activ, procasp7 counter)
O=C(c1cnccn1)N1CCc2c([nH]c3ccccc23)C1c1cccc(Cl)c1 (stereo not drawn)	none
CC(CS(=O)(=O)c1ccc2c(c1)NC(=O)CS2)C(=O)NCc1ccccc1Cl (stereo not drawn)	GRK2 inh 99 | GRK2 CP1 78 | Aptamer quench inactive | FAM quench CP1 inactive | FAM quench PS1 inactive
c1coc(-c2nnc(-c3ccco3)nn2)c1	GRK2 inh 88 | GRK2 CP1 inactive | FAM quench CP1 inactive
COC(=O)c1ccc(Oc2ccc3nnc(C)n3n2)cc1	none (no result: CaV13 FRET inh)
COc1ccccc1CNC(=O)COC(=O)c1cc(-c2ccco2)nc2ccccc12	GRK2 inh 49 | GRK2 CP1 inactive | FAM quench CP1 inactive
COc1cc(C2NC(=O)N(C)C(C)=C2C(=O)OCc2ccccc2)cc(Br)c1O (stereo not drawn)	none
COc1cccc([C@@H](NC(=O)C(F)(F)F)[C@@H]2CCCC=C2c2ccccc2)c1	none (no result: aDG glyco act, T cell HTS, GRK2 inh, procasp3 activ, procasp7 counter)
Cc1ccc(SCc2c(C(=O)N/N=C/c3ccccc3)nnn2-c2nonc2N)cc1	none
O=C(CCS(=O)(=O)c1ccc(Br)s1)Nc1ccccc1Br	GRK2 inh 88 | GRK2 CP1 inactive | Aptamer quench inactive | FAM quench CP1 inactive | FAM quench PS1 inactive
CCOC(=O)c1c2n(c3ccc(O)cc13)CCCCC2	none (no result: CaV13 FRET inh)
COc1cccc(C(=O)OCC(=O)c2c[nH]c3ccccc23)c1OC	GRK2 inh 43 | GRK2 CP1 inactive | FAM quench CP1 inactive
Cc1ccccc1C(=O)Nc1cccc(NC(=O)c2ncn[nH]2)c1	GRK2 inh 99 | GRK2 CP1 inactive | FAM quench CP1 inactive
O=C(CSc1c(F)c(F)cc(F)c1F)Nc1ccc(C2SCCS2)cc1	none
CCCN=C1N(CC)C[C@@H]2[C@@H]3C(=O)N(C)C(=O)[C@@H]3[C@](CC)(C(=O)OC)N12	none (no result: T cell HTS)
O=C(CC1SC(N2CCCCC2)=NC1=O)Nc1cccc(C(=O)NCc2ccc(F)cc2)c1 (stereo not drawn)	none (no result: T cell HTS, GRK2 inh, procasp3 activ, procasp7 counter) | GRK2 CP1 inactive | Aptamer quench inactive | FAM quench CP1 inactive
Nc1nc(=S)c2ncn(C3OC(CO)C(O)C3O)c2[nH]1 (stereo not drawn)	GRK2 inh 87 | GRK2 CP1 inactive | FAM quench CP1 inactive
COc1ccc(OCC(=O)N2CCN(c3nnc(-c4ccc(C)cc4)c4ccccc34)CC2)cc1	GRK2 inh 54 | GRK2 CP1 inactive | FAM quench CP1 inactive
CC(=O)N1CCN(Cc2nc3cc(Cl)ccc3c(=O)[nH]2)CC1	GRK2 inh 87 | GRK2 CP1 42 | Aptamer quench inactive | FAM quench CP1 inactive | GRK2 CP2 inactive | FAM quench CP2 inactive | FAM quench PS1 inactive
CCc1nnc(NC(=O)c2cc(-c3ccco3)nc3ccccc23)s1	none | GRK2 CP1 inactive | FAM quench CP1 inactive
CC1CN(C(=O)c2cccc(S(=O)(=O)N3CCOCC3)c2)CC(C)O1 (stereo not drawn)	none | GRK2 CP1 inactive | FAM quench CP1 inactive
O=C1CSc2ccc(S(=O)(=O)NCc3ccccc3Cl)cc2N1	none
CN(Cc1ccccc1)c1nc(CN2CCOCC2)nc2scc(-c3ccccc3)c12	none | GRK2 CP1 inactive | FAM quench CP1 inactive
Cc1ccc(S(=O)(=O)N2CCOCC2)cc1NC(=O)COC(=O)c1ccco1	none (no result: T cell HTS, GRK2 inh, procasp3 activ, procasp7 counter)
CCc1nnc(NC(=O)CCS(=O)(=O)c2ccc(C)cc2)s1	none | GRK2 CP1 inactive | FAM quench CP1 inactive
